# Measurements taken from ChEMBL document CHEMBL1157729, “Structure-activity relationship and mechanism of action studies of manzamine analogues for the control of neuroinflammation and cerebral infections” (J Med Chem, 2010).
# Legend:
# [1] = Selectivity index, ratio of IC50 for african green monkey (Cercopithecus aethiops) Vero cells to IC50 for chloroquine-sensitive Plasmodium falciparum; type: toxicity, cell-based
# [2] = Antineuroinflammatory activity in LPS-stimulated rat neonatal microglia assessed as drug level causing 50% PMA-induced LDH release preincubated 15 mins prior to PMA challenge measured after 70 mins; type: functional
# Outline: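 Neonatal rat microglia (2 × 10^5/well) primed with E. coli LPS 0.3 ng/mL for 17 h at 35.9 °C, washed with HBSS, given compound (0.01–10 μM) or DMSO 15 min, then PMA 1 μM; LDH read spectrophotometrically after 70 min; LDH50 relative to Triton X-100 (0.1%) release; duplicates.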
# MDCK = assay: Apparent permeability across apical to basolateral side of MDCK cells expressing MDR; type: ADME, cell-based, Canis lupus familiaris; conditions: dog
# Outline: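 MDR-MDCK cells (passage 12-40) seeded at 75,000 cells/cm2 and grown 8 days on Transwell inserts to a monolayer. Bidirectional transport over 2 h in HBSS pH 7.4 with test substance at 50 μM and caffeine (5 μM) as standard. Donor and receiver samples quantified by LC-MS. Cumulative amount transported plotted against time to derive apparent permeability.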
# Plasmodium berghei [3] = assay: Antiplasmodial activity against Plasmodium berghei NK65 infected in Swiss Webster mice (Mus musculus) assessed as inhibition of parasitaemia at 1.1 mg/kg, perorally administered 1 day after infection for 3 days measured after 5 days post infection; type: functional; conditions: route oral
# Outline: (§1)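 Male Swiss Webster mice (18-20 g, ≥5/group) inoculated i.p. with 2×10^7 P. berghei NK-65 parasitized RBC; oral dosing (100 μl, SSV or dilute HCl vehicle) once daily for 3 days from day 1; Giemsa-stained tail blood smears days 5–28; inhibition is % decrease versus untreated controls on day 5.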
# Plasmodium berghei [4] = assay: Antiplasmodial activity against Plasmodium berghei NK65 infected in Swiss Webster mice (Mus musculus) assessed as inhibition of parasitaemia at 3.3 mg/kg, perorally administered 1 day after infection for 3 days measured after 5 days post infection; type: functional; conditions: route oral; outline: as §1
# Plasmodium berghei [5] = assay: Antiplasmodial activity against Plasmodium berghei NK65 infected in Swiss Webster mice (Mus musculus) assessed as average parasitaemia at 1.1 mg/kg, perorally administered 1 day after infection for 3 days measured after 7 days post infection; type: functional; conditions: route oral
# Plasmodium berghei [6] = assay: Antiplasmodial activity against Plasmodium berghei NK65 infected in Swiss Webster mice (Mus musculus) assessed as average parasitaemia at 3.3 mg/kg, perorally administered 1 day after infection for 3 days measured after 7 days post infection; type: functional; conditions: route oral; outline: as §1
# Plasmodium berghei [7] = assay: Antiplasmodial activity against Plasmodium berghei NK65 infected in Swiss Webster mice (Mus musculus) assessed as inhibition of parasitaemia at 5 mg/kg, perorally administered 1 day after infection for 3 days measured after 5 days post infection; type: functional; conditions: route oral
# Plasmodium berghei [8] = assay: Antiplasmodial activity against Plasmodium berghei NK65 infected in Swiss Webster mice (Mus musculus) assessed as average parasitaemia at 5 mg/kg, perorally administered 1 day after infection for 3 days measured after 7 days post infection; type: functional; conditions: route oral
# Plasmodium berghei [9] = assay: Antiplasmodial activity against Plasmodium berghei NK65 infected in Swiss Webster mice (Mus musculus) assessed as survivability at 10 mg/kg, perorally administered 1 day after infection for 3 days measured after 28 days post infection; type: functional; conditions: route oral
# Plasmodium berghei [10] = assay: Antiplasmodial activity against Plasmodium berghei NK65 infected in Swiss Webster mice (Mus musculus) assessed as inhibition of parasitaemia at 100 mg/kg, perorally administered 1 day after infection measured after 5 days post infection; type: functional; conditions: route oral
# Outline: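 Male Swiss Webster mice (18-20 g, ≥5/group) inoculated i.p. with 2×10^7 P. berghei NK-65 parasitized RBC, given a single oral dose (100 μl, SSV or dilute HCl vehicle); parasitemia by Giemsa-stained tail blood smears days 5–28; activity as % decrease versus untreated controls on day 5.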
# Plasmodium berghei [11] = assay: Antiplasmodial activity against Plasmodium berghei NK65 infected in Swiss Webster mice (Mus musculus) assessed as average parasitaemia at 5 mg/kg, perorally administered 1 day after infection for 3 days measured after 10 days post infection; type: functional; conditions: route oral
# Plasmodium berghei [12] = assay: Antiplasmodial activity against Plasmodium berghei NK65 infected in Swiss Webster mice (Mus musculus) at 10 mg/kg, po; type: functional
# Plasmodium berghei [13] = assay: Antiplasmodial activity against Plasmodium berghei NK65 infected in Swiss Webster mice (Mus musculus) at 5 mg/kg, po; type: functional
# Plasmodium berghei [14] = assay: Antiplasmodial activity against Plasmodium berghei NK65 infected in Swiss Webster mice (Mus musculus) assessed as average parasitaemia at 200 mg/kg, perorally administered 1 day after infection measured after 5 days post infection; type: functional; conditions: Plasmodium berghei, NK65, route oral
# Outline: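 Male Swiss Webster mice (18-20 g), at least 5 per group, were inoculated ip with 2×10^7 P. berghei NK-65-parasitized red cells from a donor mouse and given a single oral dose (100 μl). Stock was made in SSV or 0.1 M HCl and diluted in SSV or 0.01 M HCl. Parasitemia was read from Giemsa-stained tail blood smears from day 5 to day 28. Cure meant no parasitemia through day 28.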
# Plasmodium berghei [15] = assay: Antiplasmodial activity against Plasmodium berghei NK65 infected in Swiss Webster mice (Mus musculus) assessed as average parasitaemia at 100 mg/kg, perorally administered 1 day after infection measured after 7 days post infection; type: functional; conditions: route oral
# Plasmodium berghei [16] = assay: Antiplasmodial activity against Plasmodium berghei NK65 infected in Swiss Webster mice (Mus musculus) assessed as parasitaemia cure at 100 mg/kg, perorally administered 1 day after infection measured after 28 days post infection; type: functional; conditions: route oral
# Outline: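 P. berghei NK-65 infection in male Swiss Webster mice (18-20 g; 2×10^7 parasitized erythrocytes i.p.; ≥5 per group). A single oral dose of 100 μl, diluted in SSV or 0.01 M HCl, then observation for toxicity signs and body weight. Parasitemia read from Giemsa-stained tail smears from day 5 through day 28. Mice free of parasitemia through day 28 counted as cured.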
# Plasmodium berghei [17] = assay: Antiplasmodial activity against Plasmodium berghei NK65 infected in Swiss Webster mice (Mus musculus) assessed as suppression of parasitaemia at 10 mg/kg, intraperitoneally administered 1 day after infection for 3 days measured after 5 days post infection relative to control; type: functional; conditions: Plasmodium berghei, NK65, ip, route intraperitoneal
# HeLa [18] = assay: Cell cycle arrest in human HeLa cells assessed as increase in G0/G1 phase accumulation at 5 uM after 24 hrs by FACS analysis; type: functional
# HeLa [19] = assay: Cell cycle arrest in human HeLa cells assessed as increase in G0/G1 phase accumulation at 10 uM after 24 hrs by FACS analysis; type: functional
# HeLa [20] = assay: Cell cycle arrest in human HeLa cells assessed as increase in G0/G1 phase accumulation at 20 uM after 24 hrs by FACS analysis; type: functional
# HeLa [21] = assay: Cell cycle arrest in human HeLa cells assessed as increase in S phase accumulation at 3 uM after 24 hrs by FACS analysis; type: functional
# HeLa [22] = assay: Cell cycle arrest in human HeLa cells assessed as increase in S phase accumulation at 5 uM after 24 hrs by FACS analysis; type: functional
# HeLa [23] = assay: Cell cycle arrest in human HeLa cells assessed as increase in S phase accumulation at 10 uM after 24 hrs by FACS analysis; type: functional
# HeLa [24] = assay: Cell cycle arrest in human HeLa cells assessed as increase in S phase accumulation at 20 uM after 24 hrs by FACS analysis; type: functional
# HeLa [25] = assay: Cell cycle arrest in human HeLa cells assessed as decrease in G2/M phase accumulation at 5 uM after 24 hrs by FACS analysis; type: functional; design: scale not given: the % may be the effect or the level left
compound,measurement,setting,value
O[C@]12C=C(c3nccc4c3[nH]c3ccccc34)[C@@H]3CCN(CCCC/C=C\CC1)C[C@@]31C[C@@H]3/C=C\CCCCN3[C@H]12 [MANZAMINE A],Ratio IC50,[1],44
same,Activity,[2],>10 µM
same,Papp,MDCK,0.87 ×10⁻⁶ cm/s
same,inhibition in vivo at 1.1 mg/kg,Plasmodium berghei [3],75%
same,inhibition in vivo at 3.3 mg/kg,Plasmodium berghei [4],88%
same,inhibition in vivo at 1.1 mg/kg,Plasmodium berghei [5],5.5%
same,inhibition in vivo at 3.3 mg/kg,Plasmodium berghei [6],2.8%
same,inhibition in vivo at 5 mg/kg,Plasmodium berghei [7],88%
same,inhibition in vivo at 5 mg/kg,Plasmodium berghei [8],4.5%
same,inhibition in vivo at 10 mg/kg,Plasmodium berghei [9],100%
same,inhibition in vivo at 100 mg/kg,Plasmodium berghei [10],100%
same,inhibition in vivo at 5 mg/kg,Plasmodium berghei [11],7.8%
same,inhibition in vivo at 10 mg/kg,Plasmodium berghei [12],> 30%
same,inhibition in vivo at 5 mg/kg,Plasmodium berghei [13],> 30%
same,inhibition in vivo at 200 mg/kg,Plasmodium berghei [14],0%
same,inhibition in vivo at 100 mg/kg,Plasmodium berghei [15],0%
same,inhibition in vivo at 100 mg/kg,Plasmodium berghei [16],100%
same,inhibition in vivo at 10 mg/kg,Plasmodium berghei [17],100%
same,Activity,HeLa [18],56.3%
same,Activity,HeLa [19],59.1%
same,Activity,HeLa [20],67.2%
same,Activity,HeLa [21],56.2%
same,Activity,HeLa [22],56.3%
same,Activity,HeLa [23],59.1%
same,Activity,HeLa [24],67.2%
same,Activity,HeLa [25],14.3%
